Here are results for 7 compounds from ChEMBL document CHEMBL1153032, “Benzhydrylquinazolinediones: novel cytosolic phospholipase A2alpha inhibitors with improved physicochemical properties” (Bioorg Med Chem, 2009).

In brackets after ≈: the same amount, converted by molar mass. Bounds are passed on as bounds.

For data set [1], the system named is MC9. Nature of the data set: Inhibition of PGF2alpha production in DNP-BSA-stimulated mouse MC9 cells at 5 uM treated 15 mins before DNP-BSA challenge measured after 4 mins. The class given is functional.
For data set [2], the system named is MC9. Nature of the data set: Inhibition of LTB4 production in DNP-BSA-stimulated mouse MC9 cells at 5 uM treated 15 mins before DNP-BSA challenge measured after 4 mins. The class given is functional.
Data set [3] in a line: Inhibition of cytosolic phospholipase A2alpha by GLU micelle assay.
Data set [4] relates to Blood. The data set can be described thus: Inhibition of TXB2 production in calcium ionophore A-23187-stimulated Sprague-Dawley rat whole blood after 10 mins. The class given is functional, tissue-based.
The test system of data set [5] is MC9. Nature of the data set: Inhibition of PGF2alpha production in arachidonic acid-stimulated mouse MC9 cells at 5 uM treated 15 mins before arachidonic acid challenge measured after 4 mins. The class given is functional.
Data set [6] is described as follows: Aqueous solubility after 18 hrs at pH 7.4. The class given is physicochemical. The gist of the method:
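Compound taken as 8 mg/mL DMSO stock; 13 µL added to 1.0 mL pH 7.4 buffer, mixed, left to settle 18 h at room temperature. Mixture filtered (0.2 µm), filtrate concentration read by UV plate reader. Solubility derived against a single-point standard.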

A short description of data set [7]: Lipophilicity, log D at pH 7.4. It counts as physicochemical. Particulars: buffer.
Data set [8] can be described thus: Permeability in buffer of pH 7.4 by PAMPA. The class given is ADME. Particulars: read-out: permeability. Summed up:
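PAMPA: 5 mg/mL DMSO stock diluted 200-fold in pH 7.4 universal buffer (25 µg/mL) and placed in donor wells. Filter membrane coated with phosphatidylcholine in dodecane (20 mg/mL); acceptor holds pH 7.4 buffer. Sandwich left 18 h at rt. Donor, acceptor and reference concentrations read by UV. Effective permeability (Pe) calculated; triplicate runs averaged. Verapamil and theophylline run as QC standards.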
In general terms: The PAMPA barrier holds no transporters, so it reflects passive diffusion.

The inhibition is the relative decrease from the control value, in per cent. Usually IC50 stands for the concentration that gives 50% inhibition. One may read the solubility as how much of the substance goes into solution per volume. A low value points to a poorly soluble substance. The term logD denotes the decadic logarithm of the distribution of all forms, ionised or not, between an organic phase and buffer at a given pH.

`O=C(O)c1ccc(OC/C=C/Cn2c(=O)c3ccccc3n(C(c3ccccc3)c3ccccc3)c2=O)cc1`: the inhibition at 5 µM in data set [1] was 61%; in data set [2] it was 98%; in data set [5], -15%. Besides, the IC50 was 2 µM in data set [3] and 12 µM in data set [4]. In data set [6], this compound showed a solubility at 18 h of 0.051 mg/mL (≈ 98.3 µM).

With `COc1ccc2c(=O)n(C(c3ccccc3)c3ccccc3)c(=O)n(C/C=C/COc3ccc(C(=O)O)cc3)c2c1`, the inhibition at 5 µM in data set [1] is 74%; in data set [2] it was 99%; in data set [5] it was -98%. The half-maximal inhibitory concentration (IC50) was determined as 3 µM in data set [3] and 9 µM in data set [4]. In data set [7], this compound had a pH-dependent lipophilicity (logD) of 2.8. In addition, in data set [6], the solubility at 18 h is 0.04 mg/mL (≈ 72.9 µM). Besides, in data set [8], the Papp is 18 nm/s.

Turning to `O=C(O)c1ccc(OC/C=C/Cn2c(=O)n(C(c3ccccc3)c3ccccc3)c(=O)c3ccc([N+](=O)[O-])cc32)cc1`, the inhibition at 5 µM in data set [1] is 30%; in data set [2] it was 97%; in data set [5], -12%. The IC50 in data set [3] stood at 1 µM; in data set [4] it was 13 µM. The compound further registered a logD in data set [7] of 2.4. This compound displayed a solubility at 18 h in data set [6] of 0.034 mg/mL (≈ 60.3 µM). In addition, the Papp in data set [8] is 26 nm/s.

For the compound `O=C(O)c1ccc(OC/C=C/Cn2c(=O)n(C(c3ccccc3)c3ccccc3)c(=O)c3ccc(Cl)cc32)cc1`, the inhibition at 5 µM was 99% in data set [1], 98% in data set [2] and -45% in data set [5]. Also, the half-inhibitory concentration (IC50) turned out to be 1 µM in data set [3] and 11 µM in data set [4].

Consider `O=C(O)c1ccc(OC/C=C/Cn2c(=O)n(C(c3ccccc3)c3ccccc3)c(=O)c3ccc(-n4cncn4)cc32)cc1`, for which the results for the inhibition at 5 µM in data set [1], in data set [2] and in data set [5] were 102%, 100% and -28%, respectively. In addition, the IC50 in data set [3] amounted to 1.1 µM; in data set [4], 11 µM. Besides, in data set [7], the log distribution coefficient (logD) stood at 1.4. Besides, the solubility at 18 h in data set [6] was over 0.1 mg/mL. For the same compound, in data set [8], the Papp stood at 16 nm/s.

As to `O=C(O)c1ccc(OC/C=C/Cn2c(=O)n(C(c3ccccc3)c3ccccc3)c(=O)c3ccccc32)cc1`, the inhibition at 5 µM in data set [1] was found to be 52%; in data set [2] it was 97%. For the same compound, the figures for the 50% inhibitory concentration (IC50) in data set [3] and in data set [4] were 3 µM and 14 µM, respectively.

Regarding `O=C(O)c1ccc(OC/C=C/Cn2c(=O)n(C(c3ccccc3)c3ccccc3)c(=O)c3ccc(F)cc32)cc1`, the inhibition at 5 µM in data set [1] was 83%; in data set [2] it was 99%; in data set [5] it was -27%. Besides, the IC50 in data set [3] is 1.4 µM; in data set [4] it was 6 µM. The same compound displayed a logD in data set [7] of 2.9.
